Experiments:
Hepatitis C virus [1] = experiment: Antiviral activity against Hepatitis C virus genotype 1b harboring M423I NS5B (thumb 2) mutation transfected in human HuH7 cells after 72 hrs by luciferase assay; type: functional, cell-based, Hepacivirus hominis; settings: Huh-7, 72 h
Procedure, shortened: (§1)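 Huh-7 cells were transiently electroporated with genotype 1b replicon RNA carrying the specified mutation and plated at 10000 cells/well. Compounds were added at 0.5% DMSO final for 72 h at 37°C. Read-out was Bright-Glo luciferase. EC50 is the mean of two independent runs within 2-fold of each other. A reference drug EC50 was measured alongside each mutant replicon to validate it.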

Hepatitis C virus [2] = experiment: Antiviral activity against Hepatitis C virus genotype 1b Con 1 infected in human HuH7 cells at 5 nM after 72 hrs by luciferase assay in presence of 12 nM simeprevir; type: functional, Hepacivirus hominis, Huh-7
Procedure, shortened: (§2)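 Huh-7 cells stably carrying a GT1b Con1 bicistronic luciferase replicon, seeded at 8000 cells/well. The test compound and the partner DAA are dosed orthogonally at various concentrations, final 0.5% DMSO, then incubated 72 h at 37°C. Bright-Glo luciferase read-out gives replicon inhibition as % of untreated control. Cytotoxicity is checked in parallel by CellTiter-Fluor. CI and DRI are derived by the Chou–Talalay median-effect method.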

Hepatitis C virus [3] = experiment: Antiviral activity against Hepatitis C virus genotype 1b Con 1 infected in human HuH7 cells at 40 nM after 72 hrs by luciferase assay in presence of 3 nM simeprevir; type: functional, Hepacivirus hominis, Huh-7; procedure, shortened: as §2
Hepatitis C virus [4] = experiment: Antiviral activity against Hepatitis C virus genotype 1b Con 1 infected in human HuH7 cells at 40 nM after 72 hrs by luciferase assay in presence of 0.02 nM daclatasvir; type: functional, Hepacivirus hominis, Huh-7; procedure, shortened: as §2
Hepatitis C virus [5] = experiment: Antiviral activity against Hepatitis C virus genotype 1b Con 1 infected in human HuH7 cells at 2.5 nM after 72 hrs by luciferase assay in presence of 60 nM sofobuvir; type: functional, Hepacivirus hominis, Huh-7
Procedure, shortened: (§3)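 Stable Con1 GT1b bicistronic luciferase replicon in Huh-7 cells, 8000 cells/well. Test compound and a marketed DAA or clemizole added alone or together at varied concentrations, 0.5% DMSO final. 72 h at 37°C, then luciferase read with Bright-Glo. Inhibition expressed as % of untreated control, with cytotoxicity run in parallel. CI and DRI derived by the Chou–Talalay median-effect method.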

Hepatitis C virus [6] = experiment: Antiviral activity against Hepatitis C virus genotype 1b Con 1 infected in human HuH7 cells at 2.5 nM after 72 hrs by luciferase assay in presence of 15 uM clemizole; type: functional, Hepacivirus hominis, Huh-7; procedure, shortened: as §3
Hepatitis C virus [7] = experiment: Antiviral activity against Hepatitis C virus genotype 1b Con 1 infected in human HuH7 cells at 20 nM after 72 hrs by luciferase assay in presence of 6 nM simeprevir; type: functional, Hepacivirus hominis, Huh-7; procedure, shortened: as §2
Hepatitis C virus [8] = experiment: Antiviral activity against Hepatitis C virus genotype 1b Con 1 infected in human HuH7 cells at 20 nM after 72 hrs by luciferase assay in presence of 20 uM clemizole; type: functional, Hepacivirus hominis, Huh-7; procedure, shortened: as §2
Hepatitis C virus [9] = experiment: Antiviral activity against Hepatitis C virus genotype 1b Con 1 infected in human HuH7 cells at 2.5 nM after 72 hrs by luciferase assay in presence of 17.5 uM clemizole; type: functional, Hepacivirus hominis, Huh-7; procedure, shortened: as §3
Hepatitis C virus [10] = experiment: Antiviral activity against Hepatitis C virus genotype 1b Con 1 infected in human HuH7 cells at 10 nM after 72 hrs by luciferase assay in presence of 20 uM clemizole; type: functional, Hepacivirus hominis, Huh-7; procedure, shortened: as §3
Hepatitis C virus [11] = experiment: Antiviral activity against Hepatitis C virus genotype 1b Con 1 infected in human HuH7 cells at 5 nM after 72 hrs by luciferase assay in presence of 12.5 uM clemizole; type: functional, Hepacivirus hominis, Huh-7; procedure, shortened: as §2
Hepatitis C virus [12] = experiment: Antiviral activity against Hepatitis C virus genotype 1b Con 1 infected in human HuH7 cells at 5 nM after 72 hrs by luciferase assay in presence of 0.08 nM daclatasvir; type: functional, Hepacivirus hominis, Huh-7; procedure, shortened: as §2
Hepatitis C virus [13] = experiment: Antiviral activity against Hepatitis C virus genotype 1b Con 1 infected in human HuH7 cells at 80 nM after 72 hrs by luciferase assay in presence of 24 nM simeprevir; type: functional, Hepacivirus hominis, Huh-7; procedure, shortened: as §2
Hepatitis C virus [14] = experiment: Antiviral activity against Hepatitis C virus genotype 1b Con 1 infected in human HuH7 cells at 5 nM after 72 hrs by luciferase assay in presence of 10 uM clemizole; type: functional, Hepacivirus hominis, Huh-7; procedure, shortened: as §2
Hepatitis C virus [15] = experiment: Antiviral activity against Hepatitis C virus genotype 1b Con 1 infected in human HuH7 cells at 2.5 nM after 72 hrs by luciferase assay in presence of 12.5 uM clemizole; type: functional, Hepacivirus hominis, Huh-7; procedure, shortened: as §3
Hepatitis C virus [16] = experiment: Antiviral activity against Hepatitis C virus genotype 1b Con 1 infected in human HuH7 cells at 5 nM after 72 hrs by luciferase assay in presence of 0.04 nM daclatasvir; type: functional, Hepacivirus hominis, Huh-7; procedure, shortened: as §2
Hepatitis C virus [17] = experiment: Antiviral activity against Hepatitis C virus genotype 1b harboring P495A NS5B (thumb 1) mutation transfected in human HuH7 cells after 72 hrs by luciferase assay; type: functional, cell-based, Hepacivirus hominis; settings: Huh-7, 72 h; procedure, shortened: as §1
Hepatitis C virus [18] = experiment: Antiviral activity against Hepatitis C virus genotype 1b Con 1 infected in human HuH7 cells at 80 nM after 72 hrs by luciferase assay in presence of 7.5 uM clemizole; type: functional, Hepacivirus hominis, Huh-7
Procedure, shortened: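 Con1 GT1b luciferase replicon Huh-7 cells, seeded at 8000 cells/well. The compound was combined orthogonally with clemizole across a range of concentrations (0.5% DMSO final) and incubated for 72 h at 37°C. Bright-Glo luciferase inhibition was expressed as a percentage of the untreated control. Cytotoxicity was run in parallel.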

Hepatitis C virus [19] = experiment: Antiviral activity against Hepatitis C virus genotype 1b Con 1 infected in human HuH7 cells at 5 nM after 72 hrs by luciferase assay in presence of 30 nM sofobuvir; type: functional, Hepacivirus hominis, Huh-7; procedure, shortened: as §2
Hepatitis C virus [20] = experiment: Antiviral activity against Hepatitis C virus genotype 1b Con 1 infected in human HuH7 cells at 2.5 nM after 72 hrs by luciferase assay in presence of 0.04 nM daclatasvir; type: functional, Hepacivirus hominis, Huh-7; procedure, shortened: as §3
Hepatitis C virus [21] = experiment: Antiviral activity against Hepatitis C virus genotype 1b Con 1 infected in human HuH7 cells at 10 nM after 72 hrs by luciferase assay in presence of 0.08 nM daclatasvir; type: functional, Hepacivirus hominis, Huh-7; procedure, shortened: as §3
Hepatitis C virus [22] = experiment: Antiviral activity against Hepatitis C virus genotype 1b Con 1 infected in human HuH7 cells at 160 nM after 72 hrs by luciferase assay in presence of 30 nM sofobuvir; type: functional, Hepacivirus hominis, Huh-7; procedure, shortened: as §3
Hepatitis C virus [23] = experiment: Antiviral activity against Hepatitis C virus genotype 1b Con 1 infected in human HuH7 cells at 5 nM after 72 hrs by luciferase assay in presence of 24 nM simeprevir; type: functional, Hepacivirus hominis, Huh-7; procedure, shortened: as §2
Hepatitis C virus [24] = experiment: Antiviral activity against Hepatitis C virus genotype 1b Con 1 infected in human HuH7 cells at 80 nM after 72 hrs by luciferase assay in presence of 6 nM simeprevir; type: functional, Hepacivirus hominis, Huh-7; procedure, shortened: as §2
Hepatitis C virus [25] = experiment: Antiviral activity against Hepatitis C virus genotype 1b Con 1 infected in human HuH7 cells at 160 nM after 72 hrs by luciferase assay in presence of 15 uM clemizole; type: functional, Hepacivirus hominis, Huh-7; procedure, shortened: as §3
Hepatitis C virus [26] = experiment: Antiviral activity against Hepatitis C virus genotype 1b Con 1 infected in human HuH7 cells at 80 nM after 72 hrs by luciferase assay in presence of 3 nM simeprevir; type: functional, Hepacivirus hominis, Huh-7; procedure, shortened: as §2
Hepatitis C virus [27] = experiment: Antiviral activity against Hepatitis C virus genotype 1b harboring H94R mutation transfected in human HuH7 cells after 72 hrs by luciferase assay; type: functional, cell-based, Hepacivirus hominis; settings: Huh-7, 72 h; procedure, shortened: as §1
Hepatitis C virus [28] = experiment: Antiviral activity against Hepatitis C virus genotype 1b Con 1 infected in human HuH7 cells at 40 nM after 72 hrs by luciferase assay in presence of 0.16 nM daclatasvir; type: functional, Hepacivirus hominis, Huh-7; procedure, shortened: as §2
Hepatitis C virus [29] = experiment: Antiviral activity against Hepatitis C virus genotype 1b harboring F98C mutation transfected in human HuH7 cells after 72 hrs by luciferase assay; type: functional, cell-based, Hepacivirus hominis; settings: Huh-7, 72 h; procedure, shortened: as §1

O=C(c1nc2scc(C3CC3)n2c1Cl)N1CCN(C2CCCC2)C(=O)C1
EC50 (Hepatitis C virus [1]): 9 nM
CI (Hepatitis C virus [2]): 0.75
CI (Hepatitis C virus [3]): 0.74
CI (Hepatitis C virus [4]): 0.78
CI (Hepatitis C virus [5]): 1.04
CI (Hepatitis C virus [6]): 1.17
CI (Hepatitis C virus [7]): 0.48
CI (Hepatitis C virus [8]): 1.03
CI (Hepatitis C virus [9]): 1.36
CI (Hepatitis C virus [10]): 1.16
CI (Hepatitis C virus [11]): 0.71
CI (Hepatitis C virus [12]): 0.66
CI (Hepatitis C virus [13]): 0.87
CI (Hepatitis C virus [14]): 0.75
CI (Hepatitis C virus [15]): 1.07
CI (Hepatitis C virus [16]): 0.89
EC50 (Hepatitis C virus [17]): 10 nM
CI (Hepatitis C virus [18]): 0.85
CI (Hepatitis C virus [19]): 0.77
CI (Hepatitis C virus [20]): 0.89
CI (Hepatitis C virus [21]): 0.69
CI (Hepatitis C virus [22]): 0.89
CI (Hepatitis C virus [23]): 1.31
CI (Hepatitis C virus [24]): 0.37
CI (Hepatitis C virus [25]): 1.45
CI (Hepatitis C virus [26]): 0.62
EC50 (Hepatitis C virus [27]): 3980 nM
CI (Hepatitis C virus [28]): 0.64
EC50 (Hepatitis C virus [29]): 27100 nM
